These results are taken from ChEMBL document CHEMBL1123507, “Antipicornavirus activity of substituted phenoxybenzenes and phenoxypyridines” (J Med Chem, 1986).

Data set [1] has as its system Enterovirus. The data set is described as follows: Lowest concentration to reduce viral effect by 50% or more against Rhinovirus (RV)-2. Type of data set: functional. An outline of the steps:
(§1)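 HeLa monolayers were seeded at (1.0-1.3) × 10^5 cells/well, grown 24 h at 36 °C in 5% CO2 to 60–75% cover, then refed with maintenance medium (1-2% heat-inactivated FCS) containing two-fold serial compound dilutions made from a 200 μg/mL stock in Me2SO/medium, with final Me2SO ≤0.1%. Cells were challenged with 10-100 TCID50 virus, and CPE was read microscopically at 48 and 72 h. MIC50 was the lowest concentration giving ≥50% CPE reduction versus virus control. Cytotoxicity was the lowest concentration causing cell death, a growth change or a morphology change in uninfected cultures.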

Data set [2] deals with HeLa. The data set is described as follows: Cytotoxicity concentration in HeLa cells. The note with it: human. The class given is cell-based. Summed up:
as §1

Data set [3] relates to Coxsackievirus. The data set is described as follows: Ratio of the MIC50 of 6-(4-Nitro-phenoxy)-nicotinonitrile compared to compound obtained in the same test for coxsackie A21. The class given is functional. An outline of the steps: (§2)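 Relative activity was calculated as the MIC50 of the positive control 5-cyano-2-(4-nitrophenoxy)pyridine divided by the MIC50 of the test compound. Both were measured in parallel in the same HeLa CPE test (48/72 h microscopic reading) against RV-1A, RV-2 or coxsackievirus A21.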

Data set [4] has as its system Coxsackievirus. The data set is described as follows: Lowest concentration to reduce viral effect by 50% or more against coxsackie virus A21. Type of data set: functional. An outline of the steps: as §1
For data set [5], the system named is Enterovirus. In words: Ratio of the MIC50 of 6-(4-Nitro-phenoxy)-nicotinonitrile compared to compound obtained in the same test for Rhinovirus (RV)-2. The class given is functional. An outline of the steps:
as §2

For data set [6], the system named is Enterovirus. In words: Lowest concentration to reduce viral effect by 50% or more against Rhinovirus (RV)-1A. The class given is functional. Summed up: as §1
The test system of data set [7] is Enterovirus. The data set is described as follows: Ratio of the MIC50 of 6-(4-Nitro-phenoxy)-nicotinonitrile compared to compound obtained in the same test for Rhinovirus (RV)-1A. Type of data set: functional. An outline of the steps:
as §2

≈ marks a conversion by molar mass, not a printed value.

As for `CS(=O)(=O)c1ccc(Oc2ccc(C#N)cc2)cc1`, the MIC50 came out at 45.8 µM (≈ 12.5 µg/mL) in data set [1] and 11.4 µM (≈ 3.12 µg/mL) in data set [4]. The same compound registered a Toxicity in data set [2] of 183 µM. Moreover, the figures for the Relative activity in data set [3] and in data set [5] were 2.3 and 0.56, respectively.
With `O=S(=O)(c1ccccc1)c1ccc(Oc2ccc(Cl)c(Cl)c2)cc1`, the MIC50 in data set [1], in data set [4] and in data set [6] was 1.6 µM (≈ 0.607 µg/mL) each time. In addition, in data set [2], the Toxicity amounted to 3.3 µM.
`O=S(=O)(O)c1ccc(Oc2ccc(Cl)c(Cl)c2)nc1`: the MIC50 in data set [1] was more than 312 µM; in data set [4], 312 µM (≈ 99.9 µg/mL); in data set [6] it was 20 µM (≈ 6.4 µg/mL). The Toxicity in data set [2] stood at 312 µM. Further, the Relative activity in data set [7] turned out to be 1.3.
`CS(=O)(=O)c1ccc(Oc2ccc(Cl)c(Cl)c2)c(N)c1`: the MIC50 in data set [1] is 18.7 µM (≈ 6.21 µg/mL); in data set [4], 18.7 µM (≈ 6.21 µg/mL); in data set [6] it was 15 µM (≈ 4.98 µg/mL). This compound also registered a Toxicity in data set [2] of 19 µM.
In data set [2], `N#Cc1ccc(Oc2ccc(F)cc2)nc1` came in with a Toxicity of 250 µM. Also, the Relative activity in data set [3] is 1.7; in data set [7] it was 3.3. For the same compound, the MIC50 in data set [4] came to 69 µM (≈ 14.8 µg/mL); in data set [6], 34 µM (≈ 7.28 µg/mL).
Turning to `N#Cc1cc(Cl)ccc1Oc1ccc(Cl)c(Cl)c1`, the results for the MIC50 in data set [1], in data set [4] and in data set [6] were more than 334 µM, 1 µM (≈ 0.299 µg/mL) and more than 334 µM, respectively. Besides, the Toxicity in data set [2] is more than 334 µM. In addition, the Relative activity in data set [3] worked out at 5.2.
For `N#Cc1ccccc1Oc1ccc(Cl)c(Cl)c1`, the MIC50 in data set [1] is more than 379 µM; in data set [4], 23.7 µM (≈ 6.26 µg/mL); in data set [6], more than 379 µM. Besides, the Toxicity in data set [2] came to 379 µM. For the same compound, the Relative activity in data set [3] was 1.1.
For the compound `N#Cc1cc(Oc2ccc(Cl)c(Cl)c2)ccc1[N+](=O)[O-]`, the MIC50 in data set [1] and in data set [4] was 16.2 µM (≈ 5.01 µg/mL) throughout. In data set [2], this compound came in with a Toxicity of 162 µM. In addition, the Relative activity in data set [3] and in data set [5] was 1.2 each time.
Regarding `N#Cc1ccc(Oc2ccc(Cl)c(Cl)c2)c(C#N)c1`, the results for the MIC50 in data set [1], in data set [4] and in data set [6] were 10.7 µM (≈ 3.09 µg/mL), 10.7 µM (≈ 3.09 µg/mL) and more than 173 µM, respectively. The same compound registered a Toxicity in data set [2] of more than 173 µM. The Relative activity in data set [3] is 3.1; in data set [5], 2.4.
Regarding `O=[N+]([O-])c1ccc(Oc2ccc(Cl)c(Cl)c2)c([N+](=O)[O-])c1`, the MIC50 was more than 304 µM in data set [1], 19 µM (≈ 6.25 µg/mL) in data set [4] and more than 304 µM in data set [6]. Moreover, the Toxicity in data set [2] was 19 µM.
Turning to `Nc1ccc(Oc2ccc(Cl)c(Cl)c2)nc1`, the Toxicity in data set [2] is 88 µM. Also, the Relative activity in data set [7] turned out to be 4.1. For the same compound, the MIC50 was 98 µM (≈ 25 µg/mL) in data set [4] and 5 µM (≈ 1.28 µg/mL) in data set [6].
For `CS(=O)(=O)c1ccc(Oc2ccc([N+](=O)[O-])cc2C#N)cc1`, the MIC50 in data set [1] is 39.3 µM (≈ 12.5 µg/mL); in data set [4], 2 µM (≈ 0.637 µg/mL); in data set [6] it was more than 314 µM. In data set [2], this compound gave a Toxicity of more than 314 µM. Moreover, the results for the Relative activity in data set [3] and in data set [5] were 2.6 and 1.3, respectively.
On to `CS(=O)(=O)c1cccnc1Oc1ccc(Cl)c(Cl)c1`, for which the MIC50 in data set [1] is 157 µM (≈ 50 µg/mL); in data set [4], 157 µM (≈ 50 µg/mL); in data set [6], 79 µM (≈ 25.1 µg/mL). The compound also gave a Toxicity in data set [2] of 157 µM.
For the compound `CC(=O)c1ccc(Oc2ccc(S(C)(=O)=O)cc2)cc1`, the MIC50 in data set [1] is 8.6 µM (≈ 2.5 µg/mL); in data set [4] it was 17.2 µM (≈ 4.99 µg/mL); in data set [6] it was 86.2 µM (≈ 25 µg/mL). Further, the Toxicity in data set [2] came to 172 µM. The figures for the Relative activity in data set [3] and in data set [5] were 0.769 and 3, respectively.
As for `CS(=O)(=O)c1ccc(Oc2cccc(Cl)c2)cc1`, the MIC50 in data set [1] and in data set [4] was 22.1 µM (≈ 6.25 µg/mL) throughout. In addition, the Toxicity in data set [2] was found to be 88 µM. In addition, the Relative activity in data set [3] was 0.59; in data set [5] it was 1.2.
For the compound `CS(=O)(=O)c1ccc(Oc2ccc(Cl)c(Cl)c2)c([N+](=O)[O-])c1`, the MIC50 in data set [1] was 16.7 µM (≈ 6.05 µg/mL); in data set [4] it was more than 267 µM; in data set [6], more than 267 µM. The Toxicity in data set [2] is more than 267 µM. In addition, the Relative activity in data set [5] was 3.1.
Consider `CSc1ccc(Oc2ccc([N+](=O)[O-])cc2C#N)cc1`, for which the MIC50 in data set [1] was 21.8 µM (≈ 6.24 µg/mL); in data set [4] it was 0.87 µM (≈ 0.249 µg/mL); in data set [6], more than 350 µM. The same compound registered a Toxicity in data set [2] of 350 µM. Also, the Relative activity in data set [3] is recorded as 6; in data set [5] it was 2.4.
`N#Cc1cc([N+](=O)[O-])ccc1Oc1ccccc1C(F)(F)F`: the results for the MIC50 in data set [1], in data set [4] and in data set [6] were 3.9 µM (≈ 1.2 µg/mL), 32 µM (≈ 9.86 µg/mL) and more than 324 µM, respectively. In data set [2], this compound returned a Toxicity of 32 µM. In data set [5], the Relative activity was found to be 3.3.
As for `CS(=O)(=O)c1ccnc(Oc2ccc(Cl)c(Cl)c2)c1`, the MIC50 amounted to 79 µM (≈ 25.1 µg/mL) in data set [1], 5 µM (≈ 1.59 µg/mL) in data set [4] and 79 µM (≈ 25.1 µg/mL) in data set [6]. The compound further gave a Toxicity in data set [2] of 157 µM. For the same compound, in data set [3], the Relative activity was found to be 10.4.
For the compound `N#Cc1cc(N)ccc1Oc1ccc(Cl)c(Cl)c1`, the figures for the MIC50 in data set [1], in data set [4] and in data set [6] were 9 µM (≈ 2.51 µg/mL), 2.2 µM (≈ 0.614 µg/mL) and 4.5 µM (≈ 1.26 µg/mL), respectively. The compound further came in with a Toxicity in data set [2] of 9 µM. Moreover, in data set [3], the Relative activity is 11.8.
Consider `CS(=O)(=O)c1ccc(Oc2ccc(C(=O)c3ccccc3)cc2)cc1`, for which the MIC50 in data set [1] was 142 µM (≈ 50 µg/mL); in data set [4] it was 0.88 µM (≈ 0.31 µg/mL); in data set [6], more than 284 µM. The compound also came in with a Toxicity in data set [2] of more than 284 µM. Moreover, in data set [3], the Relative activity is 5.9.
The compound `CC(=O)c1ccc(Oc2ccc(C#N)cn2)cc1` showed a Toxicity in data set [2] of 420 µM. Also, the Relative activity in data set [3] worked out at 0.02. Further, the MIC50 was found to be 53 µM (≈ 12.6 µg/mL) in data set [4] and 210 µM (≈ 50 µg/mL) in data set [6].
For `COc1ccccc1Oc1ccc([N+](=O)[O-])cc1C#N`, the MIC50 in data set [1] amounted to 9.2 µM (≈ 2.49 µg/mL); in data set [4] it was 18.5 µM (≈ 5 µg/mL); in data set [6] it was 9.2 µM (≈ 2.49 µg/mL). This compound registered a Toxicity in data set [2] of 18.5 µM.
Consider `CS(=O)(=O)c1ccc(Oc2ccccc2Cl)cc1`, for which the figures for the MIC50 in data set [1], in data set [4] and in data set [6] were 44.2 µM (≈ 12.5 µg/mL), 11 µM (≈ 3.11 µg/mL) and 88 µM (≈ 24.9 µg/mL), respectively. This compound also registered a Toxicity in data set [2] of 88 µM. For the same compound, the Relative activity in data set [3] is reported as 1.2.
In the case of `COc1ccc(Oc2ccc([N+](=O)[O-])cc2C#N)cc1OC`, the MIC50 in data set [1] is 20.7 µM (≈ 6.22 µg/mL); in data set [4], 10.3 µM (≈ 3.09 µg/mL); in data set [6], more than 167 µM. This compound came in with a Toxicity in data set [2] of more than 167 µM. Also, the Relative activity is 1.3 in data set [3] and 0.63 in data set [5].
For the compound `CS(=O)(=O)c1ccc(Oc2ccc(O)cc2)cc1`, the MIC50 in data set [1] is 94.7 µM (≈ 25 µg/mL); in data set [4], more than 189 µM; in data set [6], 94.7 µM (≈ 25 µg/mL). This compound also came in with a Toxicity in data set [2] of 95 µM.
As to `N#Cc1cc([N+](=O)[O-])ccc1Oc1ccc(C(=O)c2ccccc2)cc1`, the MIC50 is more than 291 µM in data set [1], 36.3 µM (≈ 12.5 µg/mL) in data set [4] and more than 291 µM in data set [6]. This compound came in with a Toxicity in data set [2] of more than 291 µM. In data set [3], the Relative activity is recorded as 1.4.
As to `CS(=O)(=O)c1ccc(Oc2ccc(Cl)c(Cl)c2)c(C#N)c1`, the values for the MIC50 in data set [1], in data set [4] and in data set [6] were 18.3 µM (≈ 6.26 µg/mL), more than 292 µM and more than 292 µM, respectively. The Toxicity in data set [2] is 292 µM. Besides, the Relative activity in data set [5] was found to be 2.8.
